According to ChEMBL document CHEMBL1811914, “Bioactive compounds from the aerial parts of Brachystemma calycinum and structural revision of an octacyclopeptide” (J Nat Prod, 2011):
Active and inactive are the calls of the source. The calls are words filed in the database; no cut-off is given here. Where a SMILES comes first, the peptide text is derived from it.

Key:
CRL-2573 [1] = assay: Inhibition of high glucose-induced CCL2 secretion in rat CRL-2573 cells at 10 uM after 24 hrs by ELISA; format: functional, cell-based
Summary of the method: (§1)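 Rat mesangial cells (CRL-2573) grown in DMEM with 5.6 mM D-glucose (pH 7.4), 20% FCS, penicillin/streptomycin, 10 mM HEPES. At 80% confluence, growth arrested in 0.5% FCS for 24 h. Pretreated 1 h with compound (1 or 10 μM), then high glucose 24 h. Supernatant analyte quantified by sandwich ELISA, normalized to total cell protein (BCA).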

CRL-2573 [2] = assay: Inhibition of high glucose-induced IL-6 secretion in rat CRL-2573 cells at 10 uM after 24 hrs by ELISA; format: functional, cell-based; summary of the method: as §1
CRL-2573 [3] = assay: Inhibition of high glucose-induced collagen-4 secretion in rat CRL-2573 cells at 10 uM after 24 hrs by ELISA; format: functional, cell-based; summary of the method: as §1
CRL-2573 [4] = assay: Antioxidant activity against high glucose-induced intracellular ROS production in rat CRL-2573 cells assessed as carboxymethyl-H2-dichlorofluorescein diacetate conversion to 2',7'-dichlorofluorescein at 1 to 10 uM preincubated for 1 hr prior to high glucose challenge by flow cytometer; format: functional, cell-based
Summary of the method: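 Rat mesangial cells cultured and growth-arrested as for secretion assays. Exposed to 5.6 mM (normal) or 25 mM (high) D-glucose for up to 24 h, with or without compound preincubation. Intracellular ROS then measured.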

CRL-2573 [5] = assay: Antioxidant activity against high glucose-induced intracellular superoxide ion production in rat CRL-2573 cells at 1 to 10 uM measured every minute for 30 mins by lucigenin-enhanced chemiluminescence assay in presence of NADPH; format: functional, cell-based
Summary of the method: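 Homogenates of cultured rat mesangial cells (100 μg/well) assayed by lucigenin-enhanced chemiluminescence. Dark-adapted lucigenin (5 μM) with or without NADPH (100 μM) added immediately before reading. Signal recorded every minute for 30 min.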

RAW264.7 = assay: Inhibition of LPS-induced nitric oxide production in […] cells at 25 uM; format: functional, cell-based
CRL-2573 [6] = assay: Inhibition of high glucose-induced collagen-1 secretion in rat CRL-2573 cells at 10 uM after 24 hrs by ELISA; format: functional, cell-based; summary of the method: as §1
[7] = Cytotoxicity in rat CRL-2573 cells at 10 uM after 24 hrs by trypan blue exclusion assay; format: cell-based; details: crl-2573, 24 h

CC(C)C[C@@H]1NC(=O)CNC(=O)[C@H](C(C)C)NC(=O)[C@@H]2CCCN2C(=O)[C@H](Cc2ccccc2)NC(=O)[C@H]([C@@H](C)O)NC(=O)[C@@H]2CCCN2C(=O)[C@H]([C@@H](C)O)NC1=O (HELM PEPTIDE1{F.P.V.G.L.T.P.T}$PEPTIDE1,PEPTIDE1,1:R1-8:R2$$$V2.0)
inhibition (CRL-2573 [1]): Active | inhibition (CRL-2573 [2]): Active | inhibition (CRL-2573 [3]): Active

COC1CCC(=O)N1[C@@H]1C=C(COC(=O)c2ccc[nH]2)CO1 (some centres undefined)
inhibition (CRL-2573 [1]): Active | inhibition (CRL-2573 [2]): Active | inhibition (CRL-2573 [3]): Active

CC(C)C[C@@H]1NC(=O)CNC(=O)[C@H](C)NC(=O)[C@@H]2CCCN2C(=O)[C@@H]2CCCN2C(=O)[C@H](Cc2ccccc2)NC(=O)[C@H]([C@@H](C)O)NC(=O)[C@H](C)NC1=O (HELM PEPTIDE1{A.G.L.A.T.F.P.P}$PEPTIDE1,PEPTIDE1,1:R1-8:R2$$$V2.0)
Activity (CRL-2573 [4]): Active | Activity (CRL-2573 [5]): Active | inhibition (RAW264.7): inactive | inhibition (CRL-2573 [1]): Active | inhibition (CRL-2573 [2]): Active | inhibition (CRL-2573 [3]): Active | inhibition (CRL-2573 [6]): Active | Activity [7]: Non-toxic
